According to PubChem BioAssay AID449755 (Broad Institute, 2010):
Results filed as inconclusive are left out. Activity calls are given as the source filed them.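 Rule for the calls: active = compounds raising caspase signal whose fitted AC50 is at most ten times the top tested dose; inconclusive = flat fit with 30 to 70% activity, or failed fit; inactive = the rest.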

System: HMC 1-8 low-A1 cells, caspase-3/7 luminescence, 3 h
Test: caspase activation in low-A1 HMC 1-8 cells, dose response, counter-screen for A1 inhibitor project, cell-based, caspase luminescence (AID 449755)
Outline: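 Material: HMC 1-8 human cancer cells with low A1 expression / Amount: 2500 cells/well / Medium: RPMI-1640, 10% FBS / Dosing: compound delivered by pin transfer / Times: compound 3 h at 37 °C, detection 1 h RT / Detection: caspase-3/7 DEVD luminescence / Evaluation: caspase activation as non-A1 counterscreen signal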

Structure (SMILES) | AC50
COc1ccc(NC(=S)NC(NC(=O)/C=C/c2ccccc2)C(Cl)(Cl)Cl)cc1 (stereo not given) | > 35 µM (inactive)
Cc1ccc(C=C2C(Cl)=C(Cl)C(Cl)=C2Cl)cc1 | 12.9 µM
Cc1ccc(C(=O)/C=C/C(=O)c2ccc(C)cc2)cc1 | > 35 µM (inactive)
O=C1C2C3C=CC(CO)(O3)C2C(=O)N1c1ccc(-c2ccccc2)cc1 (stereo not given) | > 35 µM (inactive)
Cc1nn(Cc2ccc(Cl)cc2Cl)c(C)c1NC(=O)Cn1nc([N+](=O)[O-])c(Cl)c1C | > 35 µM (inactive)
COc1cc(-c2cc(-c3ccccc3)nc(SCC(=O)Nc3nccs3)c2C#N)cc(OC)c1OC | > 35 µM (inactive)
Cc1ccc(C#N)c(SCC(=O)Nc2nccs2)n1 | > 35 µM (inactive)
CN(C)C/C=C(\c1ccc(Br)cc1)c1cccnc1 | > 35 µM (inactive)
CC1CC(C)CN(C(=O)c2ccc(-c3ccc([N+](=O)[O-])cc3)o2)C1 (stereo not given) | > 35 µM (inactive)
O=C1/C(=C/c2ccc(N3CCOCC3)o2)SC(=Nc2ccccc2)N1CCc1c[nH]c2ccccc12 | > 35 µM (inactive)
Cc1c(C=O)c(C=O)c(C)n1Cc1ccccc1 | > 35 µM (inactive)
CCC(Sc1nc2cc3c(cc2c(=O)n1Cc1ccco1)OCO3)C(=O)Nc1cccc(OC)c1 (stereo not given) | > 35 µM (inactive)
COc1cc(C(=O)Nc2cc3c(cc2N2CCCCC2)n(C)c(=O)n3C)cc(OC)c1OC | > 35 µM (inactive)
N#Cc1cccnc1N1CCN(C(=O)c2cccc3c2C(=O)c2ccc(-c4ccc(Cl)c(C(F)(F)F)c4)cc2S3(=O)=O)CC1 | > 35 µM (inactive)
Cc1cc(C)n(-c2nc(Nc3ccccc3C)nc(-n3nc(C)cc3C)n2)n1 | > 35 µM (inactive)
COc1ccc(C(=O)/C=C/C(=O)N(CC(=O)NC2CCCCC2)Cc2cccs2)c(O)c1 | 5.69 µM
O=C(Nc1ccc2oc(-c3ccccc3)nc2c1)c1ccccc1F | > 35 µM (inactive)
COCc1cc(C)nc(SCC(=O)Nc2nc(C)cs2)c1C#N | > 35 µM (inactive)
COc1ccc(-c2c(C#N)c(N)nc(Sc3ccc(Cl)cc3)c2C#N)cc1 | > 35 µM (inactive)
Cc1cc(NC(=O)CSc2nc3cc(Cl)ccc3c(=O)n2Cc2ccco2)no1 | > 35 µM (inactive)
CCCCN1C(=O)/C(=C2/Sc3ccccc3N2C)S/C1=N\c1ncn[nH]1 | > 35 µM (inactive)
COc1ccccc1C(=O)Nc1ccnn1C1CCN(Cc2cn(C)c3ccccc23)CC1 | > 35 µM (inactive)

Structure (SMILES) | AC50
O=C(Oc1cccc(/C=N/Nc2nc(Nc3ccccc3)nc(N3CCOCC3)n2)c1)c1ccco1 | > 35 µM (inactive)
CCOC(=O)/C(=C\c1cccnc1)C(=O)c1cc(C(C)=O)c(Nc2ccccc2)s1 | > 35 µM (inactive)
CC(C)(C)c1ccc2c(c1)OC(C(=O)N/N=C\c1ccc[nH]1)CO2 (stereo not given) | > 35 µM (inactive)
O=C(COc1ccc(/C=N/NC(=O)c2cc3ccccc3o2)cc1Cl)Nc1ccccc1 | 8.65 µM
Cc1ccc(NC(=S)NC(NC(=O)Cc2cccc3ccccc23)C(Cl)(Cl)Cl)cc1 (stereo not given) | 27 µM
COc1ccc(NC(=O)CSc2nc3ccc(Nc4nc(N5CCOCC5)nc(N5CCOCC5)n4)cc3s2)cc1 | > 35 µM (inactive)
CC(C)c1ccc2[nH]c(O)c(N=NC(=O)c3cccc(S(=O)(=O)Nc4ccc(Cl)cc4)c3)c2c1 | > 35 µM (inactive)
CC(C)(C)c1ccc(C(=O)Nc2ccc(O)c3c(=O)cc(-c4cccc(Cl)c4)oc23)cc1 | > 35 µM (inactive)
N#CC(C#N)=C1C=CC=CN1/C(=C\c1ccccc1Cl)C(=O)c1ccccc1 | 27.9 µM
COc1cc(NC(=O)c2ccccc2)c(OC)cc1NC(=O)Cc1ccc(Br)cc1 | > 35 µM (inactive)
COc1ccccc1-c1cn[nH]c1-c1ccc(OCc2ccccc2)cc1O | > 35 µM (inactive)
COc1ccc(C[C@H]2NC[C@H](O)[C@H]2OC(C)=O)cc1 | 1.09 µM
CC(C)c1cccc(-c2ccc3c(c2)S(=O)(=O)c2cccc(C(=O)NCc4ccccc4Cl)c2C3=O)c1 | > 35 µM (inactive)
O=C(Cn1c(C(F)(F)F)nc2ccccc21)N=Nc1c(O)[nH]c2ccc(Br)cc12 | 32.3 µM
COC(=O)CSc1nc(N)c2c3c(sc2n1)C(c1ccccc1)SC(c1ccccc1)C3 (stereo not given) | > 35 µM (inactive)
COc1ccc2c(c1)[nH]c1c(=O)n(/N=C/C3C(C)C=C(C)CC3C)c(=O)[nH]c12 (stereo not given) | > 35 µM (inactive)
CC(=O)OC(C)(C)/C=C/C(=O)C(C)(O)C1[C@H](O)C[C@@]2(C)C3CC=C4C(CC[C@@H](O)C4(C)C)[C@]3(CO)C(=O)C[C@]12C (stereo not given in full) | > 35 µM (inactive)
COC(=O)c1ccc2c(c1)C(C)(C)C(/C=C/c1ccccc1O)=[N+]2C | 8.58 µM
Cc1cc(C(=O)CCl)c(C)n1CCc1ccc(Cl)cc1 | > 35 µM (inactive)
COc1cc2ncnc(NCc3ccc(F)cc3)c2cc1OC | > 35 µM (inactive)
Cc1nn(-c2ccccc2)c(C)c1/C=N/NC(=O)CSc1nc2ccccc2c(=O)n1-c1ccc(Br)cc1 | > 35 µM (inactive)
CCOC(=O)COc1ccccc1/C=C\[N+](=O)[O-] | > 35 µM (inactive)

Structure (SMILES) | AC50
CC1(C)C[C@H](O)[C@]2(CO)[C@H](O)C[C@]3(C)C(=CCC4[C@@]5(C)CC[C@H](O)C(C)(C)C5CC[C@]43C)[C@@H]2C1 (stereo not given in full) | > 35 µM (inactive)
COc1ccccc1CCNC(C)CCc1ccc(O)cc1 (stereo not given) | > 35 µM (inactive)
COc1cc(/C=C(/C#N)C(=O)Nc2ccc(Cl)cc2)ccc1Oc1nc(Cl)ncc1F | > 35 µM (inactive)
CCOC(=O)c1c(C)oc2c1c(CN1CCN(C(=O)OCC)CC1)c(O)c1ccccc12 | 26.3 µM
O=C(N=Nc1c(O)[nH]c2ccc([N+](=O)[O-])cc12)c1cc(-c2ccccc2Cl)nc2ccccc12 | > 35 µM (inactive)
Cc1ccc(C2(c3ccc(C)cc3)CC2C(=O)Nc2ccc([N+](=O)[O-])cc2O)cc1 (stereo not given) | > 35 µM (inactive)
CCCc1ccc(OCc2ccc(C(=O)N/N=C/c3cccc([N+](=O)[O-])c3)o2)c(OC)c1 | 7.31 µM
O=C(NC1CCCCC1)c1cccc2c1C(=O)c1ccc(-c3ccc(OC(F)(F)F)cc3)cc1S2(=O)=O | > 35 µM (inactive)
CC(C)c1cccc(-c2ccc3c(c2)S(=O)(=O)c2cccc(C(=O)NC4CCCC4)c2C3=O)c1 | > 35 µM (inactive)
CC(C)CCN(C(=O)Cc1ccc(Cl)c(Cl)c1)c1c(N)n(Cc2ccccc2)c(=O)[nH]c1=O | 24.3 µM
COc1ccc(C2CC(c3c(O)cc(C)oc3=O)=NCCS2)c(OC)c1 (stereo not given) | > 35 µM (inactive)
O=C(Nc1ccc([N+](=O)[O-])cc1)c1nc[nH]c1C(=O)NC1CCCCC1 | > 35 µM (inactive)
COc1cc(NC(=O)c2ccc(Cl)cc2Cl)ccc1-c1cc2ccccc2oc1=O | > 35 µM (inactive)
COc1cc(/C=C(/C#N)c2nc3ccccc3[nH]2)ccc1OCC(=O)Nc1ccccc1C | 3.01 µM
Cc1nn(-c2ccccc2)c(Cl)c1CN(C(=O)CCl)c1ccc(Cl)cc1 | > 35 µM (inactive)
CCOC(=O)c1ccc(-c2ccc(/C=N/NC(=O)CN(c3cccc(C)c3)S(C)(=O)=O)o2)cc1 | > 35 µM (inactive)
COc1cc(CN2CCN(c3cc(C)ccc3C)CC2)ccc1O | > 35 µM (inactive)
CCC1CCCCN1S(=O)(=O)c1ccc(NC(=O)c2nc(S(C)(=O)=O)ncc2Cl)cc1 (stereo not given) | > 35 µM (inactive)
COc1ccc(NC(=O)c2cccc3c2C(=O)c2ccc(-c4ccc(F)cc4OCc4ccccc4)cc2S3(=O)=O)cc1 | > 35 µM (inactive)
O=C(c1ccc(COc2ccc3ccccc3c2)o1)N1N=C(C(F)F)CC1(O)C(F)F (stereo not given) | > 35 µM (inactive)
CCc1ccccc1NC(=O)C(CC)Sc1nc2cc3c(cc2c(=O)n1Cc1ccco1)OCO3 (stereo not given) | > 35 µM (inactive)
Cc1ccc(N(Cc2cc(=O)[nH]c3ccccc23)C(=O)CCl)cc1 | > 35 µM (inactive)

Structure (SMILES) | AC50
COc1cc(NC(=O)c2ccccc2F)ccc1NC(=O)c1cc2ccccc2o1 | > 35 µM (inactive)
CCS(=O)(=O)c1ncc(Cl)c(C(=O)Nc2ccccc2OC)n1 | > 35 µM (inactive)
Oc1[nH]c2ccc(Br)cc2c1N=NC(=S)Nc1ccc(F)cc1 | > 35 µM (inactive)
CC(=O)OC(C)(C)/C=C/C(=O)[C@](C)(O)C1[C@H](O)C[C@@]2(C)C3CC=C4C(C[C@H](O)C(=O)C4(C)C)[C@]3(C)C(=O)C[C@]12C (stereo not given in full) | > 35 µM (inactive)
COc1cc(NC(=O)c2cccc(C)c2)ccc1NC(=O)c1cc2ccccc2o1 | > 35 µM (inactive)
N#C/C(=C\c1ccc(OCc2ccccc2)cc1)C(=O)Nc1nc2c(s1)CCN(Cc1ccccc1)C2 | > 35 µM (inactive)
Cc1ccc(C)c(S(=O)(=O)NCC(=O)Nc2sc3c(c2C(N)=O)CCC(C)C3)c1 (stereo not given) | > 35 µM (inactive)
CCc1nn(-c2cc(Oc3cccc4ccccc34)nc(-c3ccccc3)n2)c(N)c1C#N | > 35 µM (inactive)
CCOCCCNC(=O)c1ccc2c(c1)N=C(CC)c1cc(Br)ccc1S2 | > 35 µM (inactive)
O=C(NC[C@H]1CCCO1)c1cccc2c1C(=O)c1ccc(-c3ccc(F)cc3OCc3ccccc3)cc1S2(=O)=O | > 35 µM (inactive)
COc1ccc(-c2cc(=O)oc3c(C)c(OC(=O)c4cccs4)ccc23)cc1 | > 35 µM (inactive)
O=C(Nc1ccc2oc(-c3ccccc3Cl)nc2c1)c1cncc(Br)c1 | > 35 µM (inactive)
Cc1cccc(NC(=O)/C(C#N)=C/c2cn(CC(=O)NCc3ccco3)c3ccccc23)c1 | > 35 µM (inactive)
COc1ccc(S(=O)(=O)N2CC(O)CC2C(=O)OCC(=O)Nc2ccc(Cl)cn2)cc1 (stereo not given) | > 35 µM (inactive)
CC(=O)Nc1ncnc2c1c(-c1ccc(Cl)cc1)nn2C(C)(C)C | > 35 µM (inactive)
COc1ccc(N(C(=O)CCl)C(C(=O)NCCc2ccccc2)c2cccs2)cc1Cl (stereo not given) | > 35 µM (inactive)
CCOC(=O)/C=c1\s/c(=C\c2ccc(C(=O)OC)cc2)c(=O)n1CC(=O)Nc1ccccc1 | > 35 µM (inactive)
COc1ccc(Cn2c(SCc3ccc(C)cc3)nc3cc(OC)c(OC)cc3c2=N)cc1Cl | 27.1 µM
CCn1c(SCC(=O)c2ccccc2)nnc1-c1cc2cc(Br)ccc2o1 | > 35 µM (inactive)
